Measurements as given in ChEMBL document CHEMBL2434966, “Novel N-4-piperazinyl-ciprofloxacin-chalcone hybrids: synthesis, physicochemical properties, anticancer and topoisomerase I and II inhibitory activity” (Eur J Med Chem, 2013).

Experiments:
UACC-62 = test: Growth inhibition of human UACC62 cells after 48 hrs by sulforhodamine B assay; type: functional; conditions: UACC-62, 48 h
Summary of the method: (§1)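 NCI 60-cell panel, five concentrations (10-fold dilutions, 0.01–100 µM), 48 h continuous exposure; SRB protein stain read spectrophotometrically. Percent growth from time-zero, untreated-control and treated absorbances. GI50 is the concentration giving 50% lower net protein increase than control. Values beyond the tested range are reported as more or less than the highest or lowest concentration.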

TK-10 = test: Growth inhibition of human TK10 cells assessed as cell growth at 10^-5 M after 48 hrs by sulforhodamine B assay; type: functional; conditions: TK-10, 48 h, read-out: Activity
Summary of the method: (§2)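 NCI primary one-dose screen: single concentration of 10^-5 M added to culture, 48 h incubation, SRB protein-dye endpoint. Percent growth of treated cells measured spectrophotometrically against untreated controls.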

LOX IMVI = test: Growth inhibition of human LOXIMVI cells assessed as cell growth at 10^-5 M after 48 hrs by sulforhodamine B assay; type: functional; conditions: read-out: Activity
Summary of the method: (§3)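 NCI 60-cell-line primary screen. Single concentration of 10^-5 M, 48 h incubation. End point by sulforhodamine B protein staining read spectrophotometrically. Reported as percent growth of treated cells relative to untreated control cells.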

NCI-H23 = test: Growth inhibition of human NCI-H23 cells assessed as cell growth at 10^-5 M after 48 hrs by sulforhodamine B assay; type: functional; conditions: NCI-H23, 48 h, read-out: Activity
Summary of the method: (§4)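 NCI 60-cell-line primary one-dose screen. Cells were exposed to a single 10^-5 M concentration for 48 h. The end point was sulforhodamine B protein staining, read spectrophotometrically. Results are reported as percent growth of treated cells relative to untreated control cells.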

RXF 393 [1] = test: Growth inhibition of human RXF393 cells after 48 hrs by sulforhodamine B assay; type: functional; conditions: RXF 393, 48 h; for CC50: read-out: LC50 (the source's name)
Summary of the method: (§5)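 NCI five-dose screen on the full 60-cell-line panel. Cells were given 10-fold dilutions from 10^-4 to 10^-8 M with continuous 48 h exposure, and growth was read by SRB staining. Percent growth was taken from time-zero, control and treated absorbances. GI50, TGI and LC50 were then derived, the GI50 being the concentration that gives a 50% lower net protein increase than control.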

[2] = biological target: DNA topoisomerase 2-alpha (Homo sapiens) (UniProt P11388); test: Inhibition of human topoisomerase 2alpha-mediated relaxation of supercoiled pBR322 DNA at 100 uM after 30 mins by agarose gel electrophoresis relative to control
Summary of the method: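 Human topo IIα (1 unit) with 200 ng supercoiled pBR322 in Tris-HCl pH 7.9, 50 mM NaCl, 5 mM MgCl2, 1 mM EDTA, 1 mM ATP, BSA, 30 min at 30 °C. DMSO was matched in the enzyme-only control. Stopped with EDTA; 1% agarose/TAE gel, ethidium stain, supercoiled band quantified by UV imaging. Etoposide was the positive control.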

CAKI-1 = test: Growth inhibition of human CAKI-1 cells assessed as cell growth at 10^-5 M after 48 hrs by sulforhodamine B assay; type: functional; conditions: CAKI-1, 48 h, read-out: Activity; summary of the method: as §3
MCF7 = test: Growth inhibition of human MCF7 cells assessed as cell growth at 10^-5 M after 48 hrs by sulforhodamine B assay; type: functional; conditions: MCF7, 48 h, read-out: Activity; summary of the method: as §3
KM12 = test: Growth inhibition of human KM12 cells after 48 hrs by sulforhodamine B assay; type: functional; conditions: KM12, 48 h; for CC50: read-out: LC50 (the source's name)
Summary of the method: (§6)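 NCI 60-panel five-dose test at 10-fold dilutions, 10^-4 to 10^-8 M, with 48 h continuous exposure and SRB protein read-out. Percent growth derived from time-zero, untreated-control and treated absorbances. GI50 is the concentration where [(Ti-Tz)/(C-Tz)]×100 = 50. TGI is taken at Ti = Tz. LC50 is taken at [(Ti-Tz)/Tz]×100 = -50.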

T47D = test: Growth inhibition of human T47D cells assessed as cell growth at 10^-5 M after 48 hrs by sulforhodamine B assay; type: functional; conditions: read-out: Activity; summary of the method: as §2
RXF 393 [3] = test: Growth inhibition of human RXF393 cells assessed as cell growth at 10^-5 M after 48 hrs by sulforhodamine B assay; type: functional; conditions: RXF 393, 48 h, read-out: Activity; summary of the method: as §4
NCI-H522 = test: Growth inhibition of human NCI-H522 cells after 48 hrs by sulforhodamine B assay; type: functional; conditions: NCI-H522, 48 h; for CC50: read-out: LC50 (the source's name); summary of the method: as §5
UACC-257 = test: Growth inhibition of human UACC257 cells after 48 hrs by sulforhodamine B assay; type: functional; conditions: UACC-257, 48 h; for CC50: read-out: LC50 (the source's name); summary of the method: as §1
[4] = Growth inhibition of human NCI-ADR-RES cells assessed as cell growth at 10^-5 M after 48 hrs by sulforhodamine B assay; type: functional; conditions: read-out: Activity; summary of the method: as §4
SR = test: Growth inhibition of human SR cells after 48 hrs by sulforhodamine B assay; type: functional; summary of the method: as §1
OVCAR-3 = test: Growth inhibition of human OVCAR3 cells after 48 hrs by sulforhodamine B assay; type: functional; conditions: OVCAR-3, 48 h; for CC50: read-out: LC50 (the source's name); summary of the method: as §5
[5] = Growth inhibition of human HCC2998 cells after 48 hrs by sulforhodamine B assay; type: functional; conditions: HCC 2998, 48 h; for CC50: read-out: LC50 (the source's name); summary of the method: as §6

DNA topoisomerase 2-alpha (Homo sapiens), sequence (P11388 whole entry): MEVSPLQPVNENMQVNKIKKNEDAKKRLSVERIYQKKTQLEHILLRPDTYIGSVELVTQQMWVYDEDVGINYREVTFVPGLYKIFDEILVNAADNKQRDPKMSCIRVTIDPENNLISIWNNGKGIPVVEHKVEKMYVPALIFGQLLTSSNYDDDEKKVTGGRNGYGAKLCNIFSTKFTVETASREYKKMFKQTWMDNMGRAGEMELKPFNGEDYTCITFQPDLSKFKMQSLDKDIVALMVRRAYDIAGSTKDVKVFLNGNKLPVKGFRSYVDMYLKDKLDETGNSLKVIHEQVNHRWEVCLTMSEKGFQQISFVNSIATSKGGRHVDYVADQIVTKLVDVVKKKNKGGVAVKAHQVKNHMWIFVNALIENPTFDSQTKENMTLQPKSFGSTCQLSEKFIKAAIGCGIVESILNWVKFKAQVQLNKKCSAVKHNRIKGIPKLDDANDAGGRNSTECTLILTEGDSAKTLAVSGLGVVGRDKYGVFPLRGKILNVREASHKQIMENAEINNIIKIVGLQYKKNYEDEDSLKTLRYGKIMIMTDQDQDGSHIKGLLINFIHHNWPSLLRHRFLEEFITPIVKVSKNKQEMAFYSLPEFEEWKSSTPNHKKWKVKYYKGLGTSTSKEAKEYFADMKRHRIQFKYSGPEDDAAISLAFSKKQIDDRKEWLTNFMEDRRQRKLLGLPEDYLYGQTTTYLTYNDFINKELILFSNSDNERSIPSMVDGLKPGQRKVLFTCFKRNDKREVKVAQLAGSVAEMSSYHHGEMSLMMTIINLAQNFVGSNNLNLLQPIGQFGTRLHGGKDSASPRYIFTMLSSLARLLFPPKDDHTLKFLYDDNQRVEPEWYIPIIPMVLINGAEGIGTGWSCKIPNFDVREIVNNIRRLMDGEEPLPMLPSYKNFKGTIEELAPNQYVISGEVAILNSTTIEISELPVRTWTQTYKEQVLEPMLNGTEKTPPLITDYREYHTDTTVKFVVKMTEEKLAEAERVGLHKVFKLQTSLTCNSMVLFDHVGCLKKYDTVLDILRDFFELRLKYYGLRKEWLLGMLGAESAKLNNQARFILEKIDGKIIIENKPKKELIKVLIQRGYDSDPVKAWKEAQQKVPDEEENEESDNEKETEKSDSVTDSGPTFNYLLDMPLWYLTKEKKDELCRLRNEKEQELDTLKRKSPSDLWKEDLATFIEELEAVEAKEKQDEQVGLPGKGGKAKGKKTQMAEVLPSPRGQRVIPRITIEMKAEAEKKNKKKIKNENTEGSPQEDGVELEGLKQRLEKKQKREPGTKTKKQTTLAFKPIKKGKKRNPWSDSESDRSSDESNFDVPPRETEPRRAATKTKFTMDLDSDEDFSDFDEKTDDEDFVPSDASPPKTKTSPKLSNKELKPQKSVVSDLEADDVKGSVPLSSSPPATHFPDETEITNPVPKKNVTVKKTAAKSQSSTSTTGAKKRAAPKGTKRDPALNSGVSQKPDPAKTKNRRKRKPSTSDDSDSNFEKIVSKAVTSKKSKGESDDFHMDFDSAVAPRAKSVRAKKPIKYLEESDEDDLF

| Structure (SMILES) | GI50 (UACC-62) [µM] | LC50 (UACC-62) [µM] | TGI (UACC-62) [µM] | growth at 10 µM (TK-10) [%] | growth at 10 µM (LOX IMVI) [%] | growth at 10 µM (NCI-H23) [%] | GI50 (RXF 393 [1]) [µM] | TGI (RXF 393 [1]) [µM] | CC50 (RXF 393 [1]) [µM] | inhibition [2] [%] | growth at 10 µM (CAKI-1) [%] | growth at 10 µM (MCF7) [%] | GI50 (KM12) [µM] | TGI (KM12) [µM] | CC50 (KM12) [µM] | growth at 10 µM (T47D) [%] | growth at 10 µM (RXF 393 [3]) [%] | GI50 (NCI-H522) [µM] | TGI (NCI-H522) [µM] | CC50 (NCI-H522) [µM] | other results |
| --- | --- | --- | --- | --- | --- | --- | --- | --- | --- | --- | --- | --- | --- | --- | --- | --- | --- | --- | --- | --- | --- |
| COc1cc(/C=C/C(=O)c2ccc(NC(=O)CN3CCN(c4cc5c(cc4F)c(=O)c(C(=O)O)cn5C4CC4)CC3)cc2)cc(OC)c1OC | 0.8 | 27.9 | 3.63 | 19.1 | -54.7 | -35.6 | 0.34 | 1.06 | 3.47 | 5.2 | 57.2 | 26.5 | 0.53 | 3.17 | > 100 | 17.6 | -87.6 | 0.66 | 3.19 | 17.9 | GI50 (UACC-257): 1.42 µM; TGI (UACC-257): 65.4 µM; CC50 (UACC-257): > 100 µM; growth at 10 µM [4]: 98.2%; GI50 (SR): 0.21 µM; LC50 (concentration killing 50% of cells) (SR): > 100 µM; TGI (SR): > 100 µM; GI50 (OVCAR-3): 0.29 µM; TGI (OVCAR-3): 0.92 µM; CC50 (OVCAR-3): 9.04 µM; GI50 [5]: 2.76 µM; TGI [5]: 11.4 µM; CC50 [5]: > 100 µM |
| O=C(CN1CCN(c2cc3c(cc2F)c(=O)c(C(=O)O)cn3C2CC2)CC1)Nc1ccc(C(=O)/C=C/c2ccccc2)cc1 | 3.71 | > 100 | > 100 | 39.9 | 5.67 | 24 | 2.5 | > 100 | > 100 | 35.7 | 73.1 | 12.5 | 4.11 | > 100 | > 100 | 85.1 | 41.7 | 1.7 | 7.78 | > 100 | GI50 (UACC-257): 3.9 µM; TGI (UACC-257): 90.8 µM; CC50 (UACC-257): > 100 µM; growth at 10 µM [4]: 93.5%; GI50 (SR): 1.54 µM; LC50 (concentration killing 50% of cells) (SR): > 100 µM; TGI (SR): 6.1 µM; GI50 (OVCAR-3): 3.64 µM; TGI (OVCAR-3): > 100 µM; CC50 (OVCAR-3): > 100 µM; GI50 [5]: 39.6 µM; TGI [5]: > 100 µM; CC50 [5]: > 100 µM |
